For the test, the system named is Mycobacterium tuberculosis. The test is described as follows: Antimycobacterial activity against Mycobacterium tuberculosis H37Rv ATCC 27294 after 7 days by REMA assay. Type of test: functional. Particulars: H37Rv ATCC 27294, 168 h. Put shortly:
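MIC by resazurin microtiter assay. Bacteria suspended in sterile water with glass beads, vortexed, turbidity set to McFarland tube 1 (3.2 × 10^6 CFU/mL), then diluted 1:20 in Middlebrook 7H9. Compounds in DMSO, two-fold serial dilutions (100.0-3.2 µg/mL) in 7H9 with 10% OADC. Incubated 37 °C for 7 days, resazurin added, further 2 days at 37 °C. MIC read from colour change.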

The structures appear in SMILES notation. ≈ marks a conversion by molar mass, not a printed value.

As a reminder, the MIC is the lowest concentration that inhibits growth of the organism. Low values mean greater potency, high ones weaker potency. Consider `NNC(=O)c1ccncc1` [ISONIAZID], for which the MIC stood at 0.06 µg/mL (≈ 0.438 µM).
On to `CCCCCC[C@@H](O)C/C=C\CCCCCCCC(=O)NNC(=O)c1ccncc1`, for which the MIC is 0.03 µg/mL (≈ 0.0718 µM).
Take `CCCCCCCC/C=C\CCCCCCCC(=O)O` [OLEIC ACID]: inhibition of growth (MIC) required 100 µg/mL (≈ 354 µM).
The figure for `CO[C@H]1/C=C/O[C@@]2(C)Oc3c(C)c(O)c4c(O)c(c(/C=N/N5CCN(C)CC5)c(O)c4c3C2=O)NC(=O)/C(C)=C\C=C\[C@H](C)[C@H](O)[C@@H](C)[C@@H](O)[C@@H](C)[C@H](OC(C)=O)[C@@H]1C` [RIFAMPIN] is 0.03 µg/mL (≈ 0.0365 µM); for `CCCCCCCC/C=C\CCCCCCCC(=O)NN` [OLEOHYDRAZIDE] it is 50 µg/mL (≈ 169 µM); for `CCCCCCCC/C=C\CCCCCCCC(=O)NNC(=O)c1ccncc1` it is 0.015 µg/mL (≈ 0.0374 µM).
On to `CC/C=C\C/C=C\C/C=C\CCCCCCCC(=O)NNC(=O)c1ccncc1`, for which 0.06 µg/mL (≈ 0.151 µM) was the least that counted as inhibitory (MIC).
In turn, `CCCCCCCCCCCCCCCC(=O)NNC(=O)c1ccncc1` yielded an MIC of 0.015 µg/mL (≈ 0.0399 µM).
The figure for `CCCCCCCC/C=C/CCCCCCCC(=O)NNC(=O)c1ccncc1` is 0.03 µg/mL (≈ 0.0747 µM).
`CCCCCCCCCCCCCCCCCC(=O)NNC(=O)c1ccncc1` displayed an MIC of 0.03 µg/mL (≈ 0.0743 µM).
Consider `CCCCC/C=C\C/C=C\CCCCCCCC(=O)NNC(=O)c1ccncc1`, for which inhibition of growth (MIC) required 0.125 µg/mL (≈ 0.313 µM).

Values taken from ChEMBL document CHEMBL2440109, “Synthesis and antimycobacterial activity of isoniazid derivatives from renewable fatty acids” (2013).
